# Experimental data reported in publication PMC5125728 (Cell reports, 2016).
# Where a chain is given by its changes, count along the chain named. Where no end group is shown, it is not given here. Me2 = dimethyl (dimethyl-lysine)
# T1: E662D mutant of PHF20-PHD (Homo sapiens, UniProt Q9BVI0, E662D)
# T1 sequence (Q9BVI0 651-699 E662D): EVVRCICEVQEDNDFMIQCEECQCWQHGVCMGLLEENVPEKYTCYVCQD
# T2: PHF20 PHD finger (WT) (Homo sapiens, UniProt Q9BVI0)
# T2 sequence (Q9BVI0 651-699): T1 sequence (Q9BVI0 651-699 E662D) with D12E
# T3: PHF20 Tudor2 (aa 58-148) (human, UniProt Q9BVI0 58-148)
# T3 sequence (looked up): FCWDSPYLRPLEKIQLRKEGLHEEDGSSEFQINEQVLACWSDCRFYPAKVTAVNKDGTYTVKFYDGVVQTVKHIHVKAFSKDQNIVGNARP
# T4: PHF20 PHD finger P689L (human, UniProt Q9BVI0 651-699, P689L)
# T4 chain (looked up): T1 sequence (Q9BVI0 651-699 E662D) with D12E, P39L
# T5: PHF20 PHD finger R654H (human, UniProt Q9BVI0 651-699, R654H)
# T5 chain (looked up): T1 sequence (Q9BVI0 651-699 E662D) with R4H, D12E
# T6: PHF20 PHD finger F665V (human, UniProt Q9BVI0 651-699, F665V)
# T6 chain (looked up): T1 sequence (Q9BVI0 651-699 E662D) with D12E, F15V
# T7: PHF20 PHD finger (aa 651-699), wild type (human, UniProt Q9BVI0 651-699)
# T7 chain (looked up): T1 sequence (Q9BVI0 651-699 E662D) with D12E
# T8: PHF20 PHD finger E662D (human, UniProt Q9BVI0 651-699, E662D)
# T8 chain (looked up): T1 sequence (Q9BVI0 651-699 E662D)
# T9: PHF20 PHD finger (residues 646-699) (human, UniProt Q9BVI0 646-699)
# T9 sequence (looked up): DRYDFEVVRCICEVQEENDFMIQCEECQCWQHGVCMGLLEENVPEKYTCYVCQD
# B1: H3K4me2 peptide (aa 1-12) (peptide, UniProt P68431 2-13, looked up)
# peptide: ARTK(Me2)QTARKSTG
# B2: 11-residue C-terminally amidated H3K4me2 peptide (peptide)
# peptide: ARTK(Me2)QTARKST-NH2
# How the values were obtained:
# [1] = molecular target: PHF20 PHD finger (aa 651-699), wild type (human) (UniProt Q9BVI0); test: other fluorescence titration
# [2] = molecular target: T1, E662D mutant of PHF20-PHD; test: Tryptophan fluorescence binding of histone peptides to E662D mutant of PHF20 PHD
# Outline: (§1)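 The PHF20 PHD (aa 651–699, GST cleaved; mutants by site-directed mutagenesis) was in PBS pH 6.8 with 10 mM DTT at room temperature. Histone peptide was increased progressively. Excitation was at 280 nm and emission was scanned 310–405 nm (0.5-nm steps, 1-s integration, three scans averaged). Kd came from a nonlinear least-squares fit of intensity change, averaged over three separate experiments, with SD between runs.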
# [3] = test system: E662K mutant of PHF20 PHD finger; test: NMR and tryptophan fluorescence binding, E662K mutant of PHF20 PHD; parameters: species or system human; conditions: E662K folded, soluble, stable protein; Figures 4C and 4E
# Outline: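 GST-tagged PHF20 PHD (aa 651–699), wild-type or point mutant made by site-directed mutagenesis, was expressed in E. coli Rosetta-2(DE3)pLysS in 15NH4Cl minimal medium with 150 μM ZnCl2, then GST-cleaved. 1H,15N HSQC spectra were collected at 298K (600/500 MHz) as 12-mer histone tail peptides were added stepwise. Shift changes were normalized as √(ΔδH²+(ΔδN/5)²); Kd came from a nonlinear least-squares fit.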
# [4] = test system: GST-PHF20 PHD; test: Biotinylated histone peptide pull-down with GST-PHF20 PHD, western blot; assay type: binding, human; conditions: 1 μg biotinylated peptide, 1 μg GST-PHF20 PHD, 50 mM Tris-HCl pH 7.5, 250 mM NaCl, 0.1% NP-40, overnight, streptavidin beads
# [5] = molecular target: T2, PHF20 PHD finger (WT); test: Tryptophan fluorescence binding of histone peptides to WT PHF20 PHD finger
# Outline: as §1
# [6] = molecular target: PHF20 PHD finger E662D (human) (UniProt Q9BVI0); test: other fluorescence titration
# [7] = molecular target: T3, PHF20 Tudor2 (aa 58-148); test: NMR titration
# [8] = molecular target: T4, PHF20 PHD finger P689L; test: NMR titration
# [9] = molecular target: T5, PHF20 PHD finger R654H; test: NMR titration
# [10] = molecular target: T6, PHF20 PHD finger F665V; test: NMR titration
# [11] = molecular target: T7, PHF20 PHD finger (aa 651-699), wild type; test: other fluorescence titration
# [12] = molecular target: T8, PHF20 PHD finger E662D; test: other fluorescence titration
# [13] = molecular target: T9, PHF20 PHD finger (residues 646-699); test: NMR structure
molecule,measurement,setting,value
H3K4me0 peptide (12-mer),fold weaker than H3K4me2,[1],20 fold
C[C@H](N)C(=O)N[C@@H](CCCNC(=N)N)C(=O)N[C@H](C(=O)N[C@@H](CCCCN(C)C)C(=O)N[C@@H](CCC(N)=O)C(=O)N[C@H](C(=O)N[C@@H](C)C(=O)N[C@@H](CCCNC(=N)N)C(=O)N[C@@H](CCCCN)C(=O)N[C@@H](CO)C(=O)N[C@H](C(N)=O)[C@@H](C)O)[C@@H](C)O)[C@@H](C)O [H3K4me2],Kd,[2],3.6 µM
same,interaction with E662K mutant,[3],completely abrogated interaction
same,binding in peptide pull-down,[4],binds
same,Kd,[5],3.6 µM
H3K4me3 peptide (12-mer),Kd,[6],3.7 µM
same,fold weaker than H3K4me2,[1],6 fold
H3K4me1 peptide (12-mer),fold weaker than H3K4me2,[1],14 fold
B1,Kd,[7],~1000 µM
same,fold decrease of binding compared with WT,[8],~17 fold
same,fold decrease of binding compared with WT,[9],~8 fold
same,fold decrease of binding compared with WT,[10],~9 fold
same,Kd,[11],3.6 µM
same,Kd,[12],3.6 µM
B2,binding result,[13],binds
